Reference: ChEMBL document CHEMBL1681705, “Optimisation of ITK inhibitors through successive iterative design cycles” (Bioorg Med Chem Lett, 2011)

Tests used:
[1] = molecular target: MAP kinase-activated protein kinase 2 (Homo sapiens) (UniProt P49137); test: Inhibition of MAPKAP-K2 at 0.1 uM; values are per cent of control
[2] = molecular target: Hepatocyte growth factor receptor (Homo sapiens) (UniProt P08581); test: Inhibition of Met at 1 uM
Outline: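 Single-point screen within a 108-kinase selectivity panel. Each kinase was tested with inhibitor at 0.1 and 1.0 micromolar, and activity was recorded as percent inhibition.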

[3] = molecular target: Cyclin-dependent kinase 7/ cyclin H (Homo sapiens) (UniProt P51946+P50613); test: Inhibition of CDK7/cyclin H/MAT1 at 1 uM; values are per cent of control
[4] = molecular target: Tyrosine-protein kinase CSK (Homo sapiens) (UniProt P41240); test: Inhibition of CSK at 1 uM; values are per cent of control
[5] = molecular target: Serine/threonine-protein kinase PLK3 (Homo sapiens) (UniProt Q9H4B4); test: Inhibition of Plk3 at 0.1 uM; values are per cent of control
[6] = molecular target: Ephrin type-A receptor 7 (Homo sapiens) (UniProt Q15375); test: Inhibition of EphA7 at 0.1 uM; values are per cent of control
[7] = molecular target: Macrophage colony-stimulating factor 1 receptor (Homo sapiens) (UniProt P07333); test: Inhibition of Fms at 1 uM; values are per cent of control
[8] = molecular target: RAC-beta serine/threonine-protein kinase (Homo sapiens) (UniProt P31751); test: Inhibition of PKBbeta at 1 uM; values are per cent of control
[9] = molecular target: T1, Ephrin type-B receptor 1 (Homo sapiens) (UniProt P54762); test: Inhibition of EphB1 at 0.1 uM; values are per cent of control
T1 sequence (whole entry): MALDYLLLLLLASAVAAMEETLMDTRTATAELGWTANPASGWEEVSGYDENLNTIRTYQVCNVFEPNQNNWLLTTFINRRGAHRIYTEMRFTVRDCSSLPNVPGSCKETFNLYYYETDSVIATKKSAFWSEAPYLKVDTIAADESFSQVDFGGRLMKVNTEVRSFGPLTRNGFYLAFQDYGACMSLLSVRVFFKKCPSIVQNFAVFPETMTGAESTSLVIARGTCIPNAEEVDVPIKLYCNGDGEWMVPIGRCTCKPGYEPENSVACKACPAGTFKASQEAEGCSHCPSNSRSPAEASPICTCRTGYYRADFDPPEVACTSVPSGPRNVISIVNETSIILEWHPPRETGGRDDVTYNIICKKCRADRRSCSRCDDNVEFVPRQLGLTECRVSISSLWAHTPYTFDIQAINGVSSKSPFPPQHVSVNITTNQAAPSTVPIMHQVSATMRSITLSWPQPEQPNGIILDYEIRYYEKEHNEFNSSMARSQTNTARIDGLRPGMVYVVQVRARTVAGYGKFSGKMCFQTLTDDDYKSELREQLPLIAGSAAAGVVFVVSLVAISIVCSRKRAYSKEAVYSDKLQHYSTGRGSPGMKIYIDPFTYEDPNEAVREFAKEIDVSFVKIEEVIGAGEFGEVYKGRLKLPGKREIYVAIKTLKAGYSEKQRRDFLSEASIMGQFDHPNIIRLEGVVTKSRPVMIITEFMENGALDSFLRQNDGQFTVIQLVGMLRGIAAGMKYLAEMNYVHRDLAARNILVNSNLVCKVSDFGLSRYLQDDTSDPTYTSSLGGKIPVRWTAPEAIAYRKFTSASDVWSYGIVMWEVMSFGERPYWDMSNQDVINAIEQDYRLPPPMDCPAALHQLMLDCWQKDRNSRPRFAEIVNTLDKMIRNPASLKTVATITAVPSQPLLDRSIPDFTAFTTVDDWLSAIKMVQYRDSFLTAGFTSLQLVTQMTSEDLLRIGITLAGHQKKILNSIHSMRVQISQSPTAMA

[10] = molecular target: T2, Mitogen-activated protein kinase kinase kinase 7 (Homo sapiens) (UniProt O43318); test: Inhibition of TAK1 at 1 uM; values are per cent of control
T2 sequence (whole entry): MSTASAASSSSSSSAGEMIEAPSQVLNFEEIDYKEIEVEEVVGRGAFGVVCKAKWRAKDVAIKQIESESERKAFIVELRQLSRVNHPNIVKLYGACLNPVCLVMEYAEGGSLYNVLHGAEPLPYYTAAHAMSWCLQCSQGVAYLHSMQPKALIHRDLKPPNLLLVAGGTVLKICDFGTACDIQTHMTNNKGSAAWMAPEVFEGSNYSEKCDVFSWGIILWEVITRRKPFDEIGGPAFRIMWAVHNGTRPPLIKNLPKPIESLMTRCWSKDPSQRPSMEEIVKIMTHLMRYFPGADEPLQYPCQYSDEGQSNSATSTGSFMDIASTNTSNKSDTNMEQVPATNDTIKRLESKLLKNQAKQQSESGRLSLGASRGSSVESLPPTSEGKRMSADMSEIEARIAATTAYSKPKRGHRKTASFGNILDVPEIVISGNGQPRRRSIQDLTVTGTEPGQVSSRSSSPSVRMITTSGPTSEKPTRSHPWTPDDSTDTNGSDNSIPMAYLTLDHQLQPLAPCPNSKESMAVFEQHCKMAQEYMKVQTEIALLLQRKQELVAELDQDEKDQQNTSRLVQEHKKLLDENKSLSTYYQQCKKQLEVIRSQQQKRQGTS

[11] = molecular target: T1, Ephrin type-B receptor 1 (Homo sapiens); test: Inhibition of EphB1 at 1 uM; values are per cent of control

Tyrosine-protein kinase CSK (Homo sapiens), sequence (P41240 2-450 limits assumed): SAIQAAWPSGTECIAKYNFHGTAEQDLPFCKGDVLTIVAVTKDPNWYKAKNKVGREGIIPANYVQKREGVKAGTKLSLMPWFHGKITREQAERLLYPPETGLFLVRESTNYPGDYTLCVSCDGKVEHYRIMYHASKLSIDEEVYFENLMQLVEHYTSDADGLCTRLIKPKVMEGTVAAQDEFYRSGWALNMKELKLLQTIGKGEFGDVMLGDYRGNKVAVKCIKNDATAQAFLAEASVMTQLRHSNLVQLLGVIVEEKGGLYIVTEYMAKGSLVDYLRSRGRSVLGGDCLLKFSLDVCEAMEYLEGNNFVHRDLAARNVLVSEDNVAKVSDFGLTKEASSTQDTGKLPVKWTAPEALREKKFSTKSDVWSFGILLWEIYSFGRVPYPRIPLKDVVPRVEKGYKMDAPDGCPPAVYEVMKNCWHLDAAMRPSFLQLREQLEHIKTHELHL
Ephrin type-A receptor 7 (Homo sapiens), sequence (Q15375 28-998 limits assumed): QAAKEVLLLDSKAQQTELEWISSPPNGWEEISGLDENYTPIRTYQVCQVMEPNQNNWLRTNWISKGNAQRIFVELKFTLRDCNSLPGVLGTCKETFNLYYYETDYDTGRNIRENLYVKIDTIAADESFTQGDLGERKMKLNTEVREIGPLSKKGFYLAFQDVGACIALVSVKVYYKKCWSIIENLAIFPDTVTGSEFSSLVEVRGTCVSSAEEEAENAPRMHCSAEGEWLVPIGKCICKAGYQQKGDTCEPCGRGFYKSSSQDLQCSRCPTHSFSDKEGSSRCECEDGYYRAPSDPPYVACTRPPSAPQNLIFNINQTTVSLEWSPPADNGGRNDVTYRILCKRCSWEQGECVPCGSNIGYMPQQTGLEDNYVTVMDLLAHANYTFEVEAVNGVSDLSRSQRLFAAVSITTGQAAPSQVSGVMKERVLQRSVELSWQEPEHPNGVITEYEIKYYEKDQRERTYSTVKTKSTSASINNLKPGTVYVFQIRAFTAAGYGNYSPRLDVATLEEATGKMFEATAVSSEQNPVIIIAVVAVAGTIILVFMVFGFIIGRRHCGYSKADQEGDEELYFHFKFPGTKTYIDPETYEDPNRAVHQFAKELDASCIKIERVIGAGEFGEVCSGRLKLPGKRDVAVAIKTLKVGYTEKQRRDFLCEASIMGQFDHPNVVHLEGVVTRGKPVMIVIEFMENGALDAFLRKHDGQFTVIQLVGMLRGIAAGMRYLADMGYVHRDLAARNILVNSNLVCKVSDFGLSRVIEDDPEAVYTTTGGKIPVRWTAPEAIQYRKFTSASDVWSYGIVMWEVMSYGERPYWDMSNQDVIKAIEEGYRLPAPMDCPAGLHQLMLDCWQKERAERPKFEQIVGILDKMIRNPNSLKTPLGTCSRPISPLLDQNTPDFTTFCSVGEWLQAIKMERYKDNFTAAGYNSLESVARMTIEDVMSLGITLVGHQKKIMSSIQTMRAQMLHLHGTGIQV
Macrophage colony-stimulating factor 1 receptor (Homo sapiens), sequence (P07333 whole entry): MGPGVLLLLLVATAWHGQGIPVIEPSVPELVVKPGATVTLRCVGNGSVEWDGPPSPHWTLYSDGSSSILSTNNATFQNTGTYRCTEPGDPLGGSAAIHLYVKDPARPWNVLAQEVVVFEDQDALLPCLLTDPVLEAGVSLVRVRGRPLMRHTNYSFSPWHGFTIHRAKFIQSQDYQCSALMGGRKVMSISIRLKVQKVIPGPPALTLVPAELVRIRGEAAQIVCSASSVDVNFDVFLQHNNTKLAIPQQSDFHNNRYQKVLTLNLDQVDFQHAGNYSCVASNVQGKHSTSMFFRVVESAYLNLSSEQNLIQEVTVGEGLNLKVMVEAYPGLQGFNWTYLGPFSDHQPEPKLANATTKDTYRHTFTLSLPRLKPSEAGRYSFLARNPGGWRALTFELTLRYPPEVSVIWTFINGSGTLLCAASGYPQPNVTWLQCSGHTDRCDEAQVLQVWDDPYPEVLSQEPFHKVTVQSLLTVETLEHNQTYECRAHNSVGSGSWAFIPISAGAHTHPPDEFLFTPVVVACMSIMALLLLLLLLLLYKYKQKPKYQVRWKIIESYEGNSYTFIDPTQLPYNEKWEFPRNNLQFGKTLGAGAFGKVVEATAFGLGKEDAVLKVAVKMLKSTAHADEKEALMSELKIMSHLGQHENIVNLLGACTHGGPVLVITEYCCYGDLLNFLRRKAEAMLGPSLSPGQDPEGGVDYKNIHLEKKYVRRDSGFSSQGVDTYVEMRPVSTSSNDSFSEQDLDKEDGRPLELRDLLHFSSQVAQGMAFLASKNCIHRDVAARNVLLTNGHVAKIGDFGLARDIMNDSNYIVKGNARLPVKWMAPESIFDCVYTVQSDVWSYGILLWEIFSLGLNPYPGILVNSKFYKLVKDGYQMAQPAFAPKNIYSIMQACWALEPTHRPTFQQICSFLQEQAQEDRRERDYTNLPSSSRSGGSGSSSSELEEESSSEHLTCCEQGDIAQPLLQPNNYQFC
Hepatocyte growth factor receptor (Homo sapiens), sequence (P08581 whole entry): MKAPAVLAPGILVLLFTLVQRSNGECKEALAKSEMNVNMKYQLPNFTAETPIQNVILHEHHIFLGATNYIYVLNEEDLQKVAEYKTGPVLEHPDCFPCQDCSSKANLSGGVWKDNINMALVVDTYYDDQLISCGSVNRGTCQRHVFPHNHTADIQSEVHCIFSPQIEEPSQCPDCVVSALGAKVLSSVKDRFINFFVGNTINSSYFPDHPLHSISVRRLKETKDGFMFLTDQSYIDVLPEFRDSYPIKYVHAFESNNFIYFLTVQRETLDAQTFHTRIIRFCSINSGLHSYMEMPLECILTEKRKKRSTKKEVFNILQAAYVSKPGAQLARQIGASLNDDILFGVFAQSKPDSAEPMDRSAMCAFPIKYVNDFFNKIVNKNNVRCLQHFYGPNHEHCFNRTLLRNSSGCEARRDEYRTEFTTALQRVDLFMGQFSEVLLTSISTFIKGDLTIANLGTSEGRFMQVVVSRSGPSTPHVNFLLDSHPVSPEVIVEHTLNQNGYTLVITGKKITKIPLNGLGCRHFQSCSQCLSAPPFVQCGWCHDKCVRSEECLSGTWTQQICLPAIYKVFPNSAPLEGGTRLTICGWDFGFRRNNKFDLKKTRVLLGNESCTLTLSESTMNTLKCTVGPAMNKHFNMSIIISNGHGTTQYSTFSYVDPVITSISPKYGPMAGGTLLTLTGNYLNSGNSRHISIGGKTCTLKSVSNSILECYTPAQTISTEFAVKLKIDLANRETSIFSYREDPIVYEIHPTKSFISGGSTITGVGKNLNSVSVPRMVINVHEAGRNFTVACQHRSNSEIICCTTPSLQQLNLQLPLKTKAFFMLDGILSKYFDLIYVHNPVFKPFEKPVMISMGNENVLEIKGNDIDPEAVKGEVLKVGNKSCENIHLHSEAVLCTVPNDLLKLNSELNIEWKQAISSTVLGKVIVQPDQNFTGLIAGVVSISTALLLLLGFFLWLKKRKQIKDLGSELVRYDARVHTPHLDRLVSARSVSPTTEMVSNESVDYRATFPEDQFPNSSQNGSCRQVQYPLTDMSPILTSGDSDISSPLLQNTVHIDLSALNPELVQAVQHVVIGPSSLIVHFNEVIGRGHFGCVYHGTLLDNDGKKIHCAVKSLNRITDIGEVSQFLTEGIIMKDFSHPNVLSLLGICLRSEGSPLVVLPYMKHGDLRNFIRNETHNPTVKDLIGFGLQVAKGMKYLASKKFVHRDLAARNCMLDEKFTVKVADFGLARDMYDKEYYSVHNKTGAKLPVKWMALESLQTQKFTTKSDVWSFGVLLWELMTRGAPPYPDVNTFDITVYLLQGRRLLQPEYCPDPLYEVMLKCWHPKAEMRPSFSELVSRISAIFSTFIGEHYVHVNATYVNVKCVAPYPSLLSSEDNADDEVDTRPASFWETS
Serine/threonine-protein kinase PLK3 (Homo sapiens), sequence (Q9H4B4 whole entry, looked up): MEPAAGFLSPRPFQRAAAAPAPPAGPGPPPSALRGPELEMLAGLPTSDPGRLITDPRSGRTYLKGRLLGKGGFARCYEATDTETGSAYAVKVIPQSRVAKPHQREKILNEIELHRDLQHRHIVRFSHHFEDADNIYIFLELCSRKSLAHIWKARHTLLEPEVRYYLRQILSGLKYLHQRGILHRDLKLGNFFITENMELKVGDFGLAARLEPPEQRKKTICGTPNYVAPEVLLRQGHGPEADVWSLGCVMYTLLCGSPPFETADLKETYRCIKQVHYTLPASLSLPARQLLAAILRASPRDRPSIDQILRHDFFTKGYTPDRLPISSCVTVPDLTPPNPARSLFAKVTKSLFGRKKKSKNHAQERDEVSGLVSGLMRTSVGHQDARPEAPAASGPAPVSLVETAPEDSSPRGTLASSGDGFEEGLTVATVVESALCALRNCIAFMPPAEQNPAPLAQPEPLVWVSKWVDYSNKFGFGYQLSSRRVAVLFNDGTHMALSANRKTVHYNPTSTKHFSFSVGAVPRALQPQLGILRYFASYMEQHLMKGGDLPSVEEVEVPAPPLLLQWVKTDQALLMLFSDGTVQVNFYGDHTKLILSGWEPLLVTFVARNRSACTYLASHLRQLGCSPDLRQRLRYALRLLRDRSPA
MAP kinase-activated protein kinase 2 (Homo sapiens), sequence (P49137 whole entry, looked up): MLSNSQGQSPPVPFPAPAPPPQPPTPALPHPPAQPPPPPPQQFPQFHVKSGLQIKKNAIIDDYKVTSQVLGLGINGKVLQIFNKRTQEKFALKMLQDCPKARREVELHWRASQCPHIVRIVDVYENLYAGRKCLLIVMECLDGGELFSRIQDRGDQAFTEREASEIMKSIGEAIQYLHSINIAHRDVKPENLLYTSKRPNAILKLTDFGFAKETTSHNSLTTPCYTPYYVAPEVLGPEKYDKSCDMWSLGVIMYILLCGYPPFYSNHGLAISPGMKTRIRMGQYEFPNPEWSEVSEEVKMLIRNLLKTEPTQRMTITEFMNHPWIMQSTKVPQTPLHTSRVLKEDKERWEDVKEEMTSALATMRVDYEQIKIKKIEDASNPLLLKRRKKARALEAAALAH

| residual activity [1] | inhibition [2] | residual activity [3] | residual activity [4] | residual activity [5] | residual activity [6] | residual activity [7] | residual activity [8] | residual activity [9] | residual activity [10] | residual activity [11] | Compound |
| --- | --- | --- | --- | --- | --- | --- | --- | --- | --- | --- | --- |
| 104% | 28% | 28% | 95% | 103% | 75% | 20% | 85% | 73% | 35% | 12% | Cc1ccc2cc(-c3n[nH]c4ccc(NC5CCN(Cc6ccccc6)CC5)cc34)[nH]c2c1 |
| 98% | 6% | 10% | 56% | 106% | 75% | 10% | 88% | 29% | 9% | 5% | Cc1ccc2cc(-c3n[nH]c4ccc(NC5CCNC5)cc34)[nH]c2c1 (configuration not stated) |
